What was measured:
[1] = Inhibition of GARFTase in Chinese Hamster PC43-10 cells expressing human RFC assessed as reduction in cell growth after 96 hrs by Cell-Titer Blue assay; settings: Cricetulus griseus, PC43-10, 96 h
In short: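 PC43-10 (RFC) or R2/PCFT4 (PCFT) CHO, grown in α-MEM + 10% bovine calf serum + G418 (1 mg/mL). ~2000 cells/well exposed to 0–1000 nM drug in folate-free RPMI 1640 with 10% dialyzed FBS and 25 nM leucovorin for 96 h. Viability by Cell-Titer Blue fluorescence; IC50 as 50% growth inhibition relative to drug-free cells; mean of 5–16 experiments.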

[2] = Inhibition of GARFTase in Chinese Hamster RT16 cells expressing human FRalpha assessed as reduction in cell growth after 96 hrs by Cell-Titer Blue assay; format: cell-based; settings: Cricetulus griseus, RT16, 96 h
[3] = species: Cricetulus griseus; test: Potency index, ratio of (2S)-2-[[4-[4-(2-amino-4-oxo-3,7-dihydropyrrolo[2,3-d]pyrimidin-6-yl)butyl]benzoyl]amino]pentanedioic acid IC50 to compound IC50 for GARFTase in Chinese Hamster D4 cells expressing human FRbeta assessed as reduction in cell growth after 96 hrs by Cell-Titer Blue assay; format: cell-based
In short: (§1)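 CHO sublines from transporter-null R2 cells, expressing human FRβ (D4) or FRα (RT16), were kept in α-MEM with 10% calf serum and G418 (1 mg/mL). They were then moved to folate-free RPMI 1640 with 10% dialyzed FBS for 3 days. ~2000 cells/well were exposed to 0–1000 nM drug with 2 nM leucovorin for 96 h, ± 200 nM folic acid, and read by Cell-Titer Blue fluorescence. IC50 is 50% growth loss versus untreated cells; index is reference IC50 over compound IC50.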

[4] = Inhibition of GARFTase in Chinese Hamster MTXRII-OuaR2-4/RFC/FRalpha/PCFT-null R2 cells assessed as reduction in cell growth after 96 hrs by Cell-Titer Blue assay; format: cell-based; settings: Cricetulus griseus, R2, 96 h
[5] = Inhibition of GARFTase in Chinese Hamster D4 cells expressing human FRbeta assessed as reduction in cell growth after 96 hrs by Cell-Titer Blue assay; format: cell-based; settings: Cricetulus griseus
[6] = Inhibition of GARFTase in Chinese Hamster MTXRII-OuaR2-4 R2 cells expressing human PCFT assessed as reduction in cell growth after 96 hrs by Cell-Titer Blue assay; format: cell-based; settings: Cricetulus griseus, R2, 96 h
[7] = target: T1, Trifunctional purine biosynthetic protein adenosine-3 (Homo sapiens) (UniProt P22102); test: Potency index, ratio of (2S)-2-[[4-[4-(2-amino-4-oxo-3,7-dihydropyrrolo[2,3-d]pyrimidin-6-yl)butyl]benzoyl]amino]pentanedioic acid IC50 to compound IC50 for GARFTase in human KB cells assessed as reduction in cell growth after 96 hrs by Cell-Titer Blue assay; format: cell-based
T1 sequence (whole entry): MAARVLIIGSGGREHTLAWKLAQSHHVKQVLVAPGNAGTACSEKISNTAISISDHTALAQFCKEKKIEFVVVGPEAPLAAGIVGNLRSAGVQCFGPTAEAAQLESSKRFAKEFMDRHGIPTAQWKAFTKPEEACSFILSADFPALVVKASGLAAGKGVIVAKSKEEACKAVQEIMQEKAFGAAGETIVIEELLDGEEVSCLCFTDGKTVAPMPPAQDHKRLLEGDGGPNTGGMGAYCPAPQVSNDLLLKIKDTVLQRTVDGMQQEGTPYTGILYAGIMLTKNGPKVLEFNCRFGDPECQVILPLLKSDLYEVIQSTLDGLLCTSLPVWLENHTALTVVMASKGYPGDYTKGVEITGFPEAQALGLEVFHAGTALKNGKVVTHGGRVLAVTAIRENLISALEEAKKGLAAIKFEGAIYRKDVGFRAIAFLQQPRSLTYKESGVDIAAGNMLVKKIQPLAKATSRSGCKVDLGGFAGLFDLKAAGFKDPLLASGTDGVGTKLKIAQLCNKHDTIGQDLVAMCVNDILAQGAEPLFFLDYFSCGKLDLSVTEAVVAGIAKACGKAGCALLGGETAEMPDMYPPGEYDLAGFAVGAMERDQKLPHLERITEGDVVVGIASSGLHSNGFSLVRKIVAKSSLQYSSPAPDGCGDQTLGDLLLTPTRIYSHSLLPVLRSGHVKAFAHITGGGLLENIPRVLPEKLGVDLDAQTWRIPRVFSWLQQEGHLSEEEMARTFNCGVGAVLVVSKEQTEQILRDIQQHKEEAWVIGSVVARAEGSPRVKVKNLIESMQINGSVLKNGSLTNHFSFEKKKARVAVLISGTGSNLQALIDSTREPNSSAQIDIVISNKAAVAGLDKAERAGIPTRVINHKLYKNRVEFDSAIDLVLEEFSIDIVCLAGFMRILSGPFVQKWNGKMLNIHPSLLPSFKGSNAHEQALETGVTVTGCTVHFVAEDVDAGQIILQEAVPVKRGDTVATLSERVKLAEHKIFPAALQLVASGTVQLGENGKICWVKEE
In short: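 KB human carcinoma cells, which express RFC, FRα and PCFT, were maintained in folate-free RPMI with 10% FBS. ~2000 cells/well were exposed to 0–1000 nM drug in folate-free RPMI 1640 with 10% dialyzed FBS and 2 nM leucovorin for 96 h, ± 200 nM folic acid. Viability was read by Cell-Titer Blue fluorescence. IC50 is 50% growth loss versus untreated cells; index is reference IC50 over compound IC50.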

[8] = species: Cricetulus griseus; test: Potency index, ratio of (2S)-2-[[4-[4-(2-amino-4-oxo-3,7-dihydropyrrolo[2,3-d]pyrimidin-6-yl)butyl]benzoyl]amino]pentanedioic acid IC50 to compound IC50 for GARFTase in Chinese Hamster RT16 cells expressing human FRalpha assessed as reduction in cell growth after 96 hrs by Cell-Titer Blue assay; format: cell-based; in short: as §1

| Compound | IC50 [1] | IC50 [2] | Ratio IC50 [3] | IC50 [4] | IC50 [5] | IC50 [6] | Ratio IC50 [7] | Ratio IC50 [8] |
| --- | --- | --- | --- | --- | --- | --- | --- | --- |
| Nc1nc2[nH]c(CCCN(C=O)c3ccc(C(=O)N[C@@H](CCC(=O)O)C(=O)O)cc3)cc2c(=O)[nH]1 | > 1000 nM | 35.6 nM | 16 | > 1000 nM | 0.61 nM | 893 nM |  |  |
| Nc1nc2[nH]c(CCCN(C(=O)C(F)(F)F)c3ccc(C(=O)N[C@@H](CCC(=O)O)C(=O)O)cc3)cc2c(=O)[nH]1 | > 1000 nM | 5.78 nM | 3 | > 1000 nM | 3.87 nM | 487 nM |  |  |
| Nc1nc2[nH]c(CCCc3ccc(C(=O)N[C@@H](CCC(=O)O)C(=O)O)cc3)cc2c(=O)[nH]1 | 649 nM |  |  | > 1000 nM |  |  |  |  |
| CC(=O)N(CCCc1cc2c(=O)[nH]c(N)nc2[nH]1)c1ccc(C(=O)N[C@@H](CCC(=O)O)C(=O)O)cc1 | > 1000 nM | 57.2 nM |  | > 1000 nM | 12.8 nM | > 1000 nM |  |  |
| Nc1nc2[nH]c(CCCNc3ccc(C(=O)N[C@@H](CCC(=O)O)C(=O)O)cc3)cc2c(=O)[nH]1 | 670 nM | 1.76 nM | 6 | 697 nM | 1.51 nM | 235 nM | 2 | 3 |
| Nc1nc2[nH]c(CCCOc3ccc(C(=O)N[C@@H](CCC(=O)O)C(=O)O)cc3)cc2c(=O)[nH]1 | > 1000 nM | 4.6 nM | 2 | > 1000 nM | 5.6 nM | > 1000 nM |  |  |
| Nc1nc2[nH]c(CCNc3ccc(C(=O)N[C@@H](CCC(=O)O)C(=O)O)cc3)cc2c(=O)[nH]1 | 510 nM | 3.04 nM |  | > 1000 nM | 0.62 nM | 87.4 nM |  |  |
| Nc1nc2[nH]c(CCCCc3ccc(C(=O)N[C@@H](CCC(=O)O)C(=O)O)cc3)cc2c(=O)[nH]1 | > 1000 nM |  |  | > 1000 nM |  |  |  |  |
| Nc1nc2[nH]c(CCCSc3ccc(C(=O)N[C@@H](CCC(=O)O)C(=O)O)cc3)cc2c(=O)[nH]1 | > 1000 nM | 2.56 nM | 16 | > 1000 nM | 0.6 nM | 593 nM | 6 | 2 |
